We go through 21 compounds from ChEMBL document CHEMBL2021892, “Rational design, synthesis and anti-proliferative properties of new CB2 selective cannabinoid receptor ligands: an investigation of the 1,8-naphthyridin-2(1H)-one scaffold” (Eur J Med Chem, 2012).

Calls of active or inactive are those of the source. The calls are words filed in the database; no cut-off is given here.

One data set deals with HEK293. The data set can be described thus: Selectivity index, ratio of Ki for recombinant human CB1 receptor expressed in human HEK293 cell membrane to recombinant human CB2 receptor expressed in human HEK293 cell membrane. Format: cell-based. In short, it runs like this:
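Selectivity index is Ki(CB1)/Ki(CB2). Both Ki values come from [3H]CP55,940 displacement over 90 min at 30 °C, using membranes of HEK-293 cells expressing human recombinant CB1R or CB2R, with Cheng–Prusoff conversion.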

The next data set has as its target Cannabinoid receptor 1 (Homo sapiens, UniProt P21554). As to the kind of experiment: Displacement of [3H]CP55940 from recombinant human CB1 receptor expressed in human HEK293 cell membrane after 90 mins. Format: cell membranes. The procedure, abridged:
(§1)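 Membranes of HEK-293 cells transfected with human recombinant CB1R (Bmax 2.5 pmol/mg protein) or CB2R (Bmax 4.7 pmol/mg protein). Test compound at increasing concentrations displaced [3H]CP55,940 over 90 min at 30 °C. Ki obtained from IC50 by Cheng–Prusoff. Means of at least three experiments run in duplicate.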

The target in another data set is Cannabinoid receptor 2 (Homo sapiens, UniProt P34972). As to the kind of experiment: Displacement of [3H]CP55940 from recombinant human CB2 receptor expressed in human HEK293 cell membrane after 90 mins. In kind it is cell membranes. In short, it runs like this: as §1
Sequence of Cannabinoid receptor 2 (P34972 whole entry): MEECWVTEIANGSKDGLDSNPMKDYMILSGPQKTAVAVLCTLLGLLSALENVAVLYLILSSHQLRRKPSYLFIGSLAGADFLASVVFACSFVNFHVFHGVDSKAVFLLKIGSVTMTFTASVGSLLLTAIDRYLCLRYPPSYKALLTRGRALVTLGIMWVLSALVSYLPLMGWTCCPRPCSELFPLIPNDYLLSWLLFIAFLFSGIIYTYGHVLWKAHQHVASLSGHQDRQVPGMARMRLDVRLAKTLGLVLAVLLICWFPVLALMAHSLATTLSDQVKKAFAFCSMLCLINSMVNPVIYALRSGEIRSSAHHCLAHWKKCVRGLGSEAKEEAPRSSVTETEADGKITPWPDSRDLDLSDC
(Loss of bound radioactivity is the signal in a displacement assay; it reports binding, not function.)

A short description of data set [1]: Solubility of the compound in DMSO/water solution. Format: physicochemical.
The subject of another data set is AGS. As to the kind of experiment: Antiproliferative activity against human AGS cells at 1 uM after 4 days by XTT assay. In kind it is functional. The conditions noted are these: 96 h. The procedure, abridged: (§2)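 Cells kept at 37 °C, 5% CO2; seeded at 3 × 10³ cells per well, treated 3 h later with vehicle or ligand (1 µM in the four-day panel), medium and ligand renewed every two days for four days. Proliferation read by XTT staining; vehicle-treated O.D. taken as 100%. Two-tailed t-test versus vehicle.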

Another data set has as its system T98G. As to the kind of experiment: Antiproliferative activity against human T98G cells at 1 uM after 4 days by XTT assay. In kind it is functional. The note with it: 96 h. In short, it runs like this: as §2
Background: Tetrazolium assays rely on reduction of a dye to a coloured formazan, in cell work by metabolically active cells.

In data set [2] the test system is DU-145. As to the kind of experiment: Antiproliferative activity against human DU145 cells at 0.3 uM after 24 hrs by SRB assay in presence of CB2 receptor antagonist SR144528. Format: functional, cell-based. The procedure, abridged:
(§3)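 DU-145 cells seeded at 10,000 per well, exposed 24 h to CB2 ligands, with or without SR144528 (3 µM). Line 2 covers 0.1 to 1 µM; lines 3 and 4 use 0.3 µM. Proliferation read as O.D. by sulforhodamine B. Three independent experiments; two-tailed t-test against vehicle and against ligand plus SR144528.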
(In general: Sulforhodamine B stains cellular protein and so reports cell mass.)

For data set [3], the system named is DU-145. The data set can be described thus: Antiproliferative activity against human DU145 cells at 1 uM after 4 days by XTT assay. Format: functional. The conditions noted are these: DU-145, 96 h. The procedure, abridged:
as §2

A short description of data set [4]: Antiproliferative activity against human WS1 cells at 1 uM after 4 days by XTT assay. The note with it: for Activity: ws1, 96 h, 1 µM. In kind it is cell-based. In short, it runs like this: as §2
A short description of data set [5]: Antiproliferative activity against myelin basic protein-activated human lymphocytes at 0.3 uM. The note with it: lymphocyte. Format: cell-based.
Data set [6] concerns DU-145. As to the kind of experiment: Antiproliferative activity against human DU145 cells at 0.1 to 1 uM after 24 hrs by SRB assay. Format: functional, cell-based. In short, it runs like this: as §3
For data set [7], the system named is DU-145. As to the kind of experiment: Down-regulation of CB2 receptor protein level in human DU145 cells at 0.3 uM after 24 hrs by immunoblot analysis in presence of CB2 receptor antagonist SR144528. Format: functional, cell-based. The procedure, abridged:
(§4)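 DU-145 cells incubated 24 h with ligand at 0.3 µM, with or without SR144528 at 3 µM. Cells washed in PBS, lysed at pH 7.5 in HEPES/NaCl/EDTA/NaF/vanadate/Triton buffer, and centrifuged at 12,000 g, 4 °C. 40 µg protein run on 12% SDS-PAGE and transferred to nitrocellulose. Blots probed overnight with anti-CB2, detected by HRP anti-rabbit and ECL, normalized to actin.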

Data set [8] relates to DU-145. As to the kind of experiment: Down-regulation of CB2 receptor protein level in human DU145 cells at 0.3 uM after 24 hrs by immunoblot analysis in presence of CB1 receptor antagonist SR141716. Format: functional, cell-based.
The subject of data set [9] is DU-145. As to the kind of experiment: Down-regulation of CB2 receptor protein level in human DU145 cells at 0.3 uM after 24 hrs by immunoblot analysis. In kind it is functional, cell-based. The procedure, abridged:
as §4

The next data set deals with MCF7. The data set can be described thus: Antiproliferative activity against human MCF7 cells at 1 uM after 4 days by XTT assay. The note with it: MCF7, 96 h. In kind it is functional. The procedure, abridged:
as §2

Data set [10] relates to DU-145. As to the kind of experiment: Antiproliferative activity against human DU145 cells at 0.3 uM after 24 hrs by SRB assay. In kind it is functional, cell-based. The procedure, abridged:
as §3

Sequence of Cannabinoid receptor 1 (P21554 whole entry): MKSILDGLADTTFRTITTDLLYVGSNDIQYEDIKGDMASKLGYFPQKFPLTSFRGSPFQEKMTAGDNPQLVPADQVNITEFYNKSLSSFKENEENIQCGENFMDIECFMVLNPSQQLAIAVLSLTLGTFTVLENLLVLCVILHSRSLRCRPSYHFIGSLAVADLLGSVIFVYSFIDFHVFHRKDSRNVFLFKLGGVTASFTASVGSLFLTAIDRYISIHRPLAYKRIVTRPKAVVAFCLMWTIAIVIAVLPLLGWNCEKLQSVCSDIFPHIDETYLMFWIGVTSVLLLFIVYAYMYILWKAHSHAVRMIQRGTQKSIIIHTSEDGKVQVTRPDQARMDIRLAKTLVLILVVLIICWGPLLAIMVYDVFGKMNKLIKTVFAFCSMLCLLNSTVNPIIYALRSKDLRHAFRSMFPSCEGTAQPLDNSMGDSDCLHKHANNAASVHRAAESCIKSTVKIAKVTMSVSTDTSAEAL

The Ki is the dissociation constant of the complex between target and ligand, obtained from inhibition or displacement. Consider `O=C(NC1CCCCC1)c1cc2ccccc2nc1OCc1ccc(F)cc1`, for which the Ratio Ki in the data set with HEK293 turned out to be 9.2. For the same compound, the Ki on Cannabinoid receptor 1 was found to be 1200 nM; on Cannabinoid receptor 2, 130 nM.
On to `O=C(NC1CCCCC1)c1cccn(CCN2CCOCC2)c1=O`, for which the inhibition constant Ki is above 10000 nM on Cannabinoid receptor 1 and 7900 nM at Cannabinoid receptor 2.
For the compound `O=C(NC1CCCCC1)c1c(O)c2cccnc2n(Cc2ccccc2)c1=O`, the Ratio Ki with HEK293 was determined as 7.1. Also, the inhibitory constant (Ki) was 560 nM at Cannabinoid receptor 1 and 79 nM at Cannabinoid receptor 2.
For `O=C(NC1CCCCC1)c1cc2ccccc2n(CCN2CCOCC2)c1=O`, the Ratio Ki in the data set with HEK293 is 33. The inhibition constant Ki at Cannabinoid receptor 1 turned out to be 300 nM; at Cannabinoid receptor 2 it was 9 nM.
As to `O=C(NC1CCCCC1)c1cccn(Cc2ccc(F)cc2)c1=O`, in the data set with HEK293, the Ratio Ki stood at 3.5. Moreover, the Ki was found to be 70 nM on Cannabinoid receptor 1 and 20 nM at Cannabinoid receptor 2.
Regarding `O=C(NC1CCCCC1)c1c(O)c2cccnc2n(Cc2ccc(F)cc2)c1=O`, the solubility entry in [1] is recorded as “Insoluble”.
Take `CCCC(C)(C)c1ccc2c(c1)OC(C)(C)[C@@H]1CC=C(C)C[C@@H]21`: the Ki at Cannabinoid receptor 1 was 117 nM; on Cannabinoid receptor 2, 1.82 nM.
In the case of `O=C(NC1CCCCC1)c1cccn(Cc2ccccc2)c1=O`, the Ratio Ki in the data set on HEK293 was determined as 4. Moreover, the Ki came to 800 nM on Cannabinoid receptor 1 and 200 nM at Cannabinoid receptor 2.
As a reminder, the inhibition is the percentage by which the read-out fell short of the control. As to `O=C(NC1CCCCCC1)c1c(O)c2cccnc2n(CCN2CCOCC2)c1=O`, the inhibition at 1 µM turned out to be 62% with AGS, 15% in the data set on T98G, 33% with DU-145 [3] and 26% in the data set on MCF7. For the same compound, the outcome with DU-145 [2] and in the data set on DU-145 [7] was inactive. This compound also returned an inhibition at 96 h, 1 µM in data set [4] (WS1 cells) of 21%. Moreover, the Activity entry in data set [5] is “Non-toxic”. In addition, the inhibition entry in the data set on DU-145 [6] was “Active”. Further, the Ratio Ki in the data set on HEK293 was found to be 130. In addition, the result with DU-145 [8], in the data set on DU-145 [9] and with DU-145 [10] was Active. The Ki at Cannabinoid receptor 1 turned out to be 234 nM; on Cannabinoid receptor 2, 1.8 nM.
As for `O=C(NC1CCCCC1)c1c(O)c2cccnc2n(CCN2CCOCC2)c1=O`, the Ratio Ki in the data set on HEK293 came to 26.6. In addition, the Ki at Cannabinoid receptor 1 came out at 64.6 nM; at Cannabinoid receptor 2 it was 2.4 nM.
`O=C(NC1CCCCC1)c1cc2ccccc2n(Cc2ccc(F)cc2)c1=O`: the Ratio Ki with HEK293 is 5.7. Also, the Ki at Cannabinoid receptor 1 stood at 16.5 nM; on Cannabinoid receptor 2, 2.9 nM.
For `Cc1ccc(Cn2nc(C(=O)N[C@@H]3C(C)(C)[C@@H]4CC[C@@]3(C)C4)cc2-c2ccc(Cl)c(C)c2)cc1`, the result in the data set on DU-145 [2] was inactive. The Activity result in data set [5] is “Non-toxic”. Further, the result in the data set on DU-145 [9] was Active.
Regarding `O=C(NC1CCCCC1)c1cccnc1OCc1ccc(F)cc1`, the Ratio Ki with HEK293 stood at 7.3. Moreover, the values for the inhibition constant Ki at Cannabinoid receptor 1 and at Cannabinoid receptor 2 were 1810 nM and 250 nM, respectively.
As for `O=C(NC1CCCCCC1)c1cc2ccccc2n(Cc2ccc(F)cc2)c1=O`, the Ratio Ki in the data set with HEK293 was 48. In addition, the Ki at Cannabinoid receptor 1 was found to be 11.6 nM; at Cannabinoid receptor 2, 0.25 nM.
On the same counts, the results for `O=C(NC1CCCCC1)c1cc2ccccc2n(Cc2ccccc2)c1=O` are 4.2, 67 nM and 16 nM.
As for `O=C(NC1CCCCCC1)c1cccn(Cc2ccc(F)cc2)c1=O`, the outcome with DU-145 [2] and with DU-145 [7] was inactive. Further, the values for the inhibition at 1 µM in the data set on DU-145 [3] and with MCF7 were 15% and 12%, respectively. Besides, the Activity entry in data set [4] and in data set [5] was “Non-toxic” each time. The inhibition entry in the data set with DU-145 [6] is “Active”. Besides, in the data set with HEK293, the Ratio Ki was determined as 5.5. The outcome with DU-145 [8], with DU-145 [9] and in the data set with DU-145 [10] was Active. The Ki at Cannabinoid receptor 1 turned out to be 43 nM; at Cannabinoid receptor 2, 7.8 nM.
As for `O=C(NC1CCCCC1)c1cccnc1OCc1ccccc1`, the results for the Ki on Cannabinoid receptor 1 and at Cannabinoid receptor 2 were above 10000 nM and 916 nM, respectively.
As to `O=C(NC1CCCCCC1)c1cccnc1OCc1ccc(F)cc1`, in the data set with HEK293, the Ratio Ki came to 4. Further, the results for the Ki on Cannabinoid receptor 1 and on Cannabinoid receptor 2 were 100 nM and 25 nM, respectively.
Turning to `O=C(NC1CCCCCC1)c1cc2ccccc2n(CCN2CCOCC2)c1=O`, the result in the data set with DU-145 [2] and with DU-145 [7] was inactive. In addition, the inhibition at 1 µM in the data set with DU-145 [3] turned out to be 11%. Moreover, the Activity entry in data set [4] and in data set [5] was “Non-toxic” in each case. In the data set on DU-145 [6], the inhibition entry was “Active”. In addition, the Ratio Ki with HEK293 stood at 103. Further, the result in the data set with DU-145 [8], in the data set with DU-145 [9] and in the data set on DU-145 [10] was Active. In addition, the Ki amounted to 206 nM at Cannabinoid receptor 1 and 2 nM on Cannabinoid receptor 2.
As to `O=C(NC1CCCCCC1)c1cccn(CCN2CCOCC2)c1=O`, in the data set with HEK293, the Ratio Ki worked out at 1.2. For the same compound, the values for the Ki at Cannabinoid receptor 1 and at Cannabinoid receptor 2 were 950 nM and 790 nM, respectively.
With `O=C(NC1CCCCCC1)c1c(O)c2cccnc2n(Cc2ccc(F)cc2)c1=O`, in data set [1], the solubility entry is given as “Insoluble”.
